pIC50: −log10 of the molar value. ≈ marks a conversion by molar mass, not a printed value. Calls of active or inactive are those of the source.
How the values were obtained:
Staphylococcus aureus [1] = assay: Antimicrobial activity against Staphylococcus aureus ATCC 25923 measuring eradication of bacteria at 4 to 16 times MIC measured over 6 hrs by time-kill assay; format: functional
How it was run: (§1)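 S. aureus (ATCC 25923 or CA-MRSA USA300) in log phase suspended at about 1.5×10^6 CFU/mL in CA-MHB containing compound at multiples of MIC, with a drug-free broth control. Cultures held at 37 °C, aerobic, shaking at 180 rpm. Samples taken at 0, 2, 4 and 6 h, 10-fold diluted in PBS and spotted on Columbia blood agar. Colonies counted after overnight 37 °C as CFU/mL. Triplicate.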

Streptococcus pneumoniae [2] = assay: Antimicrobial activity against Streptococcus pneumoniae clinical isolate CUHK-X03 assessed as reduction in microbial growth measured after 20 hrs by CLSI based broth microdilution method; format: functional
Pseudomonas aeruginosa = assay: Antimicrobial activity against Pseudomonas aeruginosa ATCC 27853 assessed as reduction in microbial growth measured after 20 hrs by CLSI based broth microdilution method; format: functional
How it was run: (§2)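 Broth microdilution per CLSI in cation-adjusted Mueller-Hinton broth. Two-fold serial dilutions from 256 to 0.25 μg/mL, inoculum about 5 × 10⁵ CFU/mL. Read after 20 h at 37 °C. MIC is the lowest concentration with no visible growth. Run in duplicate.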

[3] = Inhibition of Bacillus subtilis LgBiT-fused NusG/C-terminal SmBit fused […] CH protein-protein interaction using […] incubated for 20 mins by luminescence based analysis
How it was run: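 Split-nanoluciferase competition assay with His-tagged proteins expressed in E. coli BL21(DE3) and Ni-purified. C-SmBiT-β'CH (250 nM in PBS) was preincubated with compound for 10 min at 37 °C. N-LgBiT-NusG (250 nM in PBS) was then added and incubated 10 min at 37 °C. Nano-Glo substrate was added and luminescence read. IC50 determined. Triplicate with technical repeats.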

Staphylococcus aureus [4] = assay: Antimicrobial activity against community-associated methicillin-resistant Staphylococcus aureus USA300 assessed as reduction in bacterial count below the detectable threshold at 4 to 16 times MIC measured after 4 hrs by time-kill assay; format: functional, organism-based; how it was run: as §1
Escherichia coli [5] = assay: Antimicrobial activity against Escherichia coli ATCC 25922 assessed as reduction in microbial growth measured after 20 hrs by CLSI based broth microdilution method; format: functional; how it was run: as §2
Enterobacter cloacae = assay: Antimicrobial activity against Enterobacter cloacae ATCC 13047 assessed as reduction in microbial growth measured after 20 hrs by CLSI based broth microdilution method; format: functional; how it was run: as §2
Acinetobacter baumannii = assay: Antimicrobial activity against Acinetobacter baumannii ATCC 19606 assessed as reduction in microbial growth measured after 20 hrs by CLSI based broth microdilution method; format: functional; how it was run: as §2
Streptococcus pneumoniae [6] = assay: Antimicrobial activity against Streptococcus pneumoniae TCH8431 (HM-145) assessed as reduction in microbial growth measured after 20 hrs by CLSI based broth microdilution method; format: functional
Staphylococcus aureus [7] = assay: Antimicrobial activity against community-associated methicillin-resistant Staphylococcus aureus USA300 assessed as reduction in bacterial count at 1 times MIC measured after 4 to 6 hrs by time-kill assay; format: functional, organism-based; conditions: time 4-6 hrs; how it was run: as §1
Escherichia coli [8] = assay: Upregulation of cat gene transcription level in Escherichia coli K12 transformed with pSL103 at 1/8 to 1/4 times MIC measured after 30 mins; format: functional
How it was run: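 Cells lysed with lysozyme in TE, total RNA extracted and reverse transcribed. cat transcript quantified by SYBR Green qPCR, 40 cycles, normalised to gyrB by ΔCT. Triplicates, unpaired t-test.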

Staphylococcus aureus [9] = assay: Antimicrobial activity against Staphylococcus aureus ATCC 25923 assessed as reduction in bacterial count below the detectable threshold at 4 to 16 times MIC measured within 2 hrs by time-kill assay; format: functional, organism-based
Klebsiella pneumoniae = assay: Antimicrobial activity against Klebsiella pneumoniae ATCC 700603 assessed as reduction in microbial growth measured after 20 hrs by CLSI based broth microdilution method; format: functional; how it was run: as §2
Streptococcus pneumoniae [10] = assay: Antimicrobial activity against Streptococcus pneumoniae clinical isolate CUHK-X04 assessed as reduction in microbial growth measured after 20 hrs by CLSI based broth microdilution method; format: functional
[11] = test system: Staphylococcus epidermidis; assay: Antimicrobial activity against Staphylococcus epidermidis ATCC 12228 assessed as reduction in microbial growth measured after 20 hrs by CLSI based broth microdilution method; format: functional
Bacillus subtilis [12] = assay: Antibacterial activity against Bacillus Subtilis assessed as bacterial transcription by measuring delocalization of GFP-tagged RpoC at 1 time MIC incubated for 30 mins by epifluorescence microscopy based analysis; format: functional, organism-based
How it was run: (§3)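 B. subtilis reporter strains expressing GFP fusions, grown overnight on selective LB agar at 37 °C, then overnight in LB with selective antibiotic and xylose, 37 °C, 180 rpm. Cells mounted on 1.2% agarose, imaged by epifluorescence with 100×/1.45 oil objective, FITC (525/50) filter.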

Streptococcus pneumoniae [13] = assay: Antimicrobial activity against Streptococcus pneumoniae NP112 (NR-19213) assessed as reduction in microbial growth measured after 20 hrs by CLSI based broth microdilution method; format: functional
Streptococcus pneumoniae [14] = assay: Antimicrobial activity against Streptococcus pneumoniae clinical isolate CUHK-X02 assessed as reduction in microbial growth measured after 20 hrs by CLSI based broth microdilution method; format: functional
Streptococcus pneumoniae [15] = assay: Antimicrobial activity against Streptococcus pneumoniae clinical isolate CUHK-X01 assessed as reduction in microbial growth measured after 20 hrs by CLSI based broth microdilution method; format: functional
Staphylococcus aureus [16] = assay: Antimicrobial activity against Staphylococcus aureus ATCC 25923 assessed as reduction in bacterial count at 1 times MIC measured after 4 to 6 hrs by time-kill assay; format: functional, organism-based; conditions: time 4-6 hrs
Enterococcus faecalis = assay: Antimicrobial activity against Enterococcus faecalis ATCC 19433 assessed as reduction in microbial growth measured after 20 hrs by CLSI based broth microdilution method; format: functional; how it was run: as §2
Bacillus subtilis [17] = assay: Antibacterial activity against Bacillus Subtilis assessed as bacterial transcription by measuring delocalization of NusG at 1 time MIC incubated for 30 mins by epifluorescence microscopy based analysis; format: functional, organism-based; how it was run: as §3
Bacillus subtilis [18] = assay: Antibacterial activity against Bacillus Subtilis assessed as bacterial transcription by measuring delocalization of GFP-tagged RpsB at 1 time MIC incubated for 30 mins by epifluorescence microscopy based analysis; format: functional, organism-based; how it was run: as §3
Streptococcus pneumoniae [19] = assay: Antimicrobial activity against Streptococcus pneumoniae ATCC 49619 assessed as reduction in microbial growth measured after 20 hrs by CLSI based broth microdilution method; format: functional
Staphylococcus aureus [20] = assay: Antimicrobial activity against Staphylococcus aureus ATCC 25923 assessed as reduction in bacterial growth at 4 to 16 times MIC measured over 6 hrs by time-kill assay relative to control; format: functional; design: scale not given: the % may be the effect or the level left; how it was run: as §1
Bacillus subtilis [21] = assay: Antibacterial activity against Bacillus Subtilis assessed as bacterial transcription by measuring subcellular localization of MreB at 1 time MIC incubated for 30 mins by epifluorescence microscopy based analysis; format: functional, organism-based; how it was run: as §3
Streptococcus pyogenes = assay: Antimicrobial activity against Streptococcus pyogenes ATCC 19615 assessed as reduction in microbial growth measured after 20 hrs by CLSI based broth microdilution method; format: functional
Staphylococcus aureus [22] = assay: Antimicrobial activity against Staphylococcus aureus ATCC 25923 assessed as inhibition of microbial growth at 1 times MIC measured after 2 hrs by time-kill assay; format: functional, organism-based
Staphylococcus aureus [23] = assay: Antimicrobial activity against community-associated methicillin-resistant Staphylococcus aureus USA300 assessed as inhibition of microbial growth at 1 times MIC measured after 2 hrs by time-kill assay; format: functional, organism-based; how it was run: as §1
Escherichia coli [24] = assay: Antimicrobial activity against Escherichia coli K12 transformed with pSL103 assessed as reduction in bacterial growth measured after 30 mins; format: functional; conditions: K12, 0.5 h
Streptococcus agalactiae = assay: Antimicrobial activity against Streptococcus agalactiae ATCC 12386 assessed as reduction in microbial growth measured after 20 hrs by CLSI based broth microdilution method; format: functional
[25] = test system: Staphylococcus saprophyticus; assay: Antimicrobial activity against Staphylococcus saprophyticus ATCC 15305 assessed as reduction in microbial growth measured after 20 hrs by CLSI based broth microdilution method; format: functional
Staphylococcus aureus [26] = assay: Antimicrobial activity against Staphylococcus aureus ATCC 25923 assessed as reduction in microbial growth measured after 20 hrs by CLSI based broth microdilution method; format: functional; how it was run: as §2
Staphylococcus aureus [27] = assay: Antimicrobial activity against Staphylococcus aureus ATCC 29213 assessed as reduction in microbial growth measured after 20 hrs by CLSI based broth microdilution method; format: functional; how it was run: as §2

OC(CNCCNc1ccccc1C(F)(F)F)CSc1ccc(C(F)(F)F)cc1 (centres undefined)
Activity (Staphylococcus aureus [1]): <200 CFU/ml
MIC (Streptococcus pneumoniae [2]): 8 µg/mL
MIC (Pseudomonas aeruginosa): > 256 µg/mL
pIC50 [3]: 3.85
Activity (Staphylococcus aureus [4]): Active
MIC (Escherichia coli [5]): 64 µg/mL
MIC (Enterobacter cloacae): 32 µg/mL
MIC (Acinetobacter baumannii): > 256 µg/mL
MIC (Streptococcus pneumoniae [6]): 2 µg/mL
Activity (Staphylococcus aureus [7]): Active
Activity (Escherichia coli [8]): Active
Activity (Staphylococcus aureus [9]): Active
MIC (Klebsiella pneumoniae): > 256 µg/mL
MIC (Streptococcus pneumoniae [10]): 2 µg/mL
MIC [11]: 8 µg/mL
Activity (Bacillus subtilis [12]): Active
MIC (Streptococcus pneumoniae [13]): 4 µg/mL
MIC (Streptococcus pneumoniae [14]): 4 µg/mL
MIC (Streptococcus pneumoniae [15]): 1 µg/mL
Activity (Staphylococcus aureus [16]): Active
MIC (Enterococcus faecalis): 8 µg/mL
Activity (Bacillus subtilis [17]): Active
Activity (Bacillus subtilis [18]): Active
MIC (Streptococcus pneumoniae [19]): 1 µg/mL
Activity (Staphylococcus aureus [20]): 100%
Activity (Bacillus subtilis [21]): Active
MIC (Streptococcus pyogenes): 8 µg/mL
Activity (Staphylococcus aureus [22]): Active
Activity (Staphylococcus aureus [23]): Active
MIC (Escherichia coli [24]): 16 µg/mL (≈ 36.5 µM)
MIC (Streptococcus agalactiae): 16 µg/mL
MIC [25]: 2 µg/mL
MIC (Staphylococcus aureus [26]): 4 µg/mL
MIC (Staphylococcus aureus [27]): 4 µg/mL

Source: ChEMBL document CHEMBL6071151, “Discovery of Inhibitors Targeting Protein-Protein Interaction between Bacterial RNA Polymerase and NusG as Novel Antimicrobials” (J Med Chem, 2024)
